Experimental data: PMC3806331 (Journal of natural products, 2013)
Where two headings read alike, the source gives them in different places.

Legend:
[1] = test system: quinone reductase in Hepa 1c1c7 murine hepatoma cell line; test: Quinone reductase induction assay; type: cell-based; settings: Mus musculus, Hepa-1c1c7, read-out: CD (concentration required to double quinone reductase activity), Hepa 1c1c7 cells; average ± SD, three independent experiments
[2] = test system: Raji human Burkitt's lymphoma cells; test: MTS growth inhibition assay, Raji cells; type: cell-based
[3] = test system: HT-29 human colon cancer cell line; test: SRB cytotoxicity assay, HT-29; type: cell-based; settings: HT-29, 72 h, read-out: IC50 HT-29 72 h
[4] = test system: immunodeficient female NCr nu/nu mice; test: Toxicity to mice in the hollow fiber assay; type: in vivo
In short: (§1)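 HT-29 cells (1 × 10^6 per mL), alongside other human cancer lines, grown in hollow fibers implanted ip and sc in immunodeficient female NCr nu/nu mice. Test compound given by ip injection once daily: first run at 5, 10, 15, 30 mg/kg in 30% cyclodextrin; repeat run at 0.5, 1, 2 mg/kg. Positive controls: bortezomib 1 mg/kg ip (first run); paclitaxel 5 mg/kg ip (repeat run).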

[5] = test system: HT-29 human colon cancer cells; test: In vivo hollow fiber assay, HT-29; settings: HT-29 in hollow fibers in mice, any dose, ip once daily
In short: as §1

[6] = test system: 697 human acute lymphoblastic leukemia cells; test: MTS growth inhibition assay, 697 cells; type: cell-based; settings: read-out: IC50 values in 697 cells (range)

SMILES | EC (2-fold induction) [1] [µM] | IC50 ([2]; 48 h, read-out: IC50 Raji 48 h) [µM] | IC50 ([2]; 72 h, read-out: IC50 Raji 72 h) [µM] | IC50 [3] [µM] | toxicity to mice ([4]; ip 0.5, 1 and 2 mg/kg once daily) | lethality to mice ([4]; ip 5, 10, 15 and 30 mg/kg once daily) | net reduction of relative percent cell growth [5] | IC50 [6] [µM]
COc1ccc2c(c1C1=COC(C)(C)C1=O)O[C@H](c1ccccc1)CC2=O [Compound 3, (2S)-2,3-dihydrotephroglabrin] | < 10 | > 10 | > 10 | > 10 |  |  |  | 
COc1ccc2c(c1/C=C/C(C)(C)O)O[C@H](c1ccccc1)CC2=O [Compound 4, (2S)-2,3-dihydrotephroapollin C] |  | > 10 | > 10 | > 10 |  |  |  | 
COc1ccc2c(c1/C=C/C(C)(C)OC)O[C@H](c1ccccc1)CC2=O [Compound 6, (2S)-7-methoxy-8-(3-methoxy-3-methyl-but-1-enyl)flavanone] | < 10 | > 10 | > 10 | > 10 |  |  |  | 
C=C(C)[C@H]1Cc2c(ccc3c2O[C@@H]2COc4cc(OC)c(OC)cc4[C@]2(O)C3=O)O1 [Compound 7, cis-(6aβ,12aβ)-hydroxyrotenone] |  |  |  |  | no noticeable toxicity | lethal | No effect | 
COc1cc2c(cc1OC)[C@]1(O)C(=O)c3ccc4c(c3O[C@@H]1CO2)C=CC(C)(C)O4 [Compound 9, tephrosin] |  |  |  |  |  |  |  | 5.4 to 9
COc1cc2c(c(O)c1C(=O)/C=C/c1ccccc1)[C@H]1[C@@H](O2)OC(C)(C)[C@@H]1OC(C)=O [Compound 10, (+)-tephropurpurin] |  | > 10 | > 10 | > 10 |  |  |  | 
CC1(C)O[C@@H]2Oc3ccc(C(=O)/C=C/c4ccccc4)c(O)c3[C@@H]2[C@H]1O [Compound 11, (+)-tephrosone] |  | > 10 | > 10 | > 10 |  |  |  | 
